Assay [1] deals with T1, Ectonucleotide pyrophosphatase/phosphodiesterase family member 1 (Homo sapiens) (UniProt P22413).
T1 sequence (whole entry): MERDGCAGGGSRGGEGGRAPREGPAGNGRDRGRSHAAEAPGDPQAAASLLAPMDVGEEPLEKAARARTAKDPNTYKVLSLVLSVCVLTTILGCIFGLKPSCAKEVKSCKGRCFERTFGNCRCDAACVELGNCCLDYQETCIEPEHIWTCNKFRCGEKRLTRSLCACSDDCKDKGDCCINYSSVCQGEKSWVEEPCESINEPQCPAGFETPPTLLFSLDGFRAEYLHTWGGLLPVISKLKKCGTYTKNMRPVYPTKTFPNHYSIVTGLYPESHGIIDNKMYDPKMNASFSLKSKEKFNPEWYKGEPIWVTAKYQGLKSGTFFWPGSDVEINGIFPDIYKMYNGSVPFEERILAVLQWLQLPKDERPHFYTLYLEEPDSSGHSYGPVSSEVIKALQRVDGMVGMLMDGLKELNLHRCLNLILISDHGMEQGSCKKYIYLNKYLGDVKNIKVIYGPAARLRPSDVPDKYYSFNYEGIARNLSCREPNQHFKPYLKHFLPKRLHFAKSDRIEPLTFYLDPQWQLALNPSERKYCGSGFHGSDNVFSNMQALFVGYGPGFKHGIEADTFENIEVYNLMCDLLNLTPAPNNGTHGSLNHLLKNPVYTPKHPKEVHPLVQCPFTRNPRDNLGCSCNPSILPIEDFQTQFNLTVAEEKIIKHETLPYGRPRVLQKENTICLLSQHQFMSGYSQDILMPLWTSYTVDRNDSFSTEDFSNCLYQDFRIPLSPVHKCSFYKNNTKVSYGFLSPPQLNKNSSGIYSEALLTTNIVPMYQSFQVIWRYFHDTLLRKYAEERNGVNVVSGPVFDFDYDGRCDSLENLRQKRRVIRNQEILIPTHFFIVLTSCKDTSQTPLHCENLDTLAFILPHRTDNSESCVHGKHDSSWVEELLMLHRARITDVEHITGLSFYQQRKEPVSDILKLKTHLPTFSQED
The assay can be described thus: Activity of human NPP1 expressed in COS7 cells assessed as production of p-nitrophenol using Ap5A as the substrate at 100 uM after 30 mins by malachite green reagent method. The format is cell-based. The conditions noted are these: COS-7.

Assay [2] addresses T2, Ectonucleotide pyrophosphatase/phosphodiesterase family member 3 (Homo sapiens) (UniProt O14638).
T2 sequence (whole entry): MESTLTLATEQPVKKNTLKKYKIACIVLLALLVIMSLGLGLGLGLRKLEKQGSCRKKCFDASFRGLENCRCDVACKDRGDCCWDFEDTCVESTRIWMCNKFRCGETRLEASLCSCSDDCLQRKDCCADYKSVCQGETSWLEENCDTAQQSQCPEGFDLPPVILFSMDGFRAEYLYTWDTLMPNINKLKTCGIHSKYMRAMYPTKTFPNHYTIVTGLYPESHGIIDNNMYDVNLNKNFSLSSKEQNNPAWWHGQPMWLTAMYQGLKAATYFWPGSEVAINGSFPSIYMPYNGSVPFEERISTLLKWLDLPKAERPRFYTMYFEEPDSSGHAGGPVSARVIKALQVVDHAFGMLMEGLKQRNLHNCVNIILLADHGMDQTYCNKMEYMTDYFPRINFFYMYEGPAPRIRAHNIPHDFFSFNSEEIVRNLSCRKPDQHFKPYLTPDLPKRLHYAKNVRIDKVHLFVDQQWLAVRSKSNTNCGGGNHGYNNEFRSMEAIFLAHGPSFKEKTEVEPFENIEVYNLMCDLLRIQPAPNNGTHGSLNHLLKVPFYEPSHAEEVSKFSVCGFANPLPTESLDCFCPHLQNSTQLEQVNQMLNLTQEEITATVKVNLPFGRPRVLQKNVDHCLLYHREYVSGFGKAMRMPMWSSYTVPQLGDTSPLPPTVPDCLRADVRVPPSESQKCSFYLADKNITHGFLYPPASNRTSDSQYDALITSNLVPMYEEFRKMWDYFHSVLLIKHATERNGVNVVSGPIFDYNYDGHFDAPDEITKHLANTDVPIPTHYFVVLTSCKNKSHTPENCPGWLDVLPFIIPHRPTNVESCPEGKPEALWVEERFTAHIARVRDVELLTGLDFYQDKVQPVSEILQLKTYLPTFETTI
As to the kind of experiment: Inhibition of human NPP3 expressed in COS7 cells assessed as production of p-nitrophenol using Ap5A as the substrate at 100 uM after 30 mins […]. The note with it: COS-7. The format is cell-based.

In assay [3] the target is Autotaxin (Homo sapiens) (UniProt Q13822). As to the kind of experiment: Inhibition of human NPP2 expressed in COS7 cells assessed as production of p-nitrophenol using pnp-TMP as the substrate at 100 uM after 15 mins […]. The note with it: COS-7. The format is cell-based. The method in brief: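 Human NPP1, NPP2 (membrane lysate or conditioned medium for the secreted form) or NPP3 from transfected COS-7 cells, preincubated 3 min at 37 °C in 50 mM Tris pH 8.5 buffer with CaCl2, NaCl and KCl. Substrate and inhibitor both at 100 μM final. pnp-TMP: p-nitrophenol read at 405 nm at 15 min. ATP or Ap5A: stopped at 30 min with perchloric acid, then HPLC. Results as % residual activity versus control; three to six experiments in triplicate.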

In assay [4] the target is P2Y purinoceptor 2 (Homo sapiens) (UniProt P41231). As to the kind of experiment: Agonist activity at GFP tagged-human P2Y2 receptor expressed in human 1321N1 cells assessed as elevation in calcium level at 25 uM after 30 mins by fluorescence spectrophotometric analysis. The format is functional, cell-based.
Assay [5] addresses T3, Ectonucleoside triphosphate diphosphohydrolase 2 (Homo sapiens) (UniProt Q9Y5L3).
T3 sequence (whole entry): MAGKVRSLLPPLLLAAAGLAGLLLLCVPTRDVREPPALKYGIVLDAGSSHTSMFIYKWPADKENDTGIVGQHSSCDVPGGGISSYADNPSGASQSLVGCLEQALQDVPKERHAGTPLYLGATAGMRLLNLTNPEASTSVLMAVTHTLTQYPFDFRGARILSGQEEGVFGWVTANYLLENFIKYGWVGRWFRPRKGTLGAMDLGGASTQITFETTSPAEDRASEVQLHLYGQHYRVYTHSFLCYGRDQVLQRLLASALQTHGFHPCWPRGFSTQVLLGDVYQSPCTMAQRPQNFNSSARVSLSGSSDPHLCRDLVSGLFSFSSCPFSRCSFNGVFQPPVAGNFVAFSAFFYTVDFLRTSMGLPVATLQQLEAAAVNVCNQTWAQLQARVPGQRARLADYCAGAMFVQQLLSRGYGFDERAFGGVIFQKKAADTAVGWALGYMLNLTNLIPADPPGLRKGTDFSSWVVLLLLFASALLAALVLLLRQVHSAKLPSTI
The assay can be described thus: Inhibition of human NTPDase2 expressed in COS7 cells assessed as amount of inorganic phosphate released using ATP as the substrate at 100 uM after 15 mins by malachite green reagent method. The format is cell-based. The note with it: COS-7. The gist of the method:
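Protein extracts of transfected COS-7 cells (ecto-5'-nucleotidase: 100 μM AMP substrate; NTPDases: 100 μM ATP) were preincubated 3 min at 37 °C in Tris-Ringer pH 7.3 with inhibitor at 100 μM final. After 15 min, malachite green stop; Pi read at 630 nm. Activity given as % of substrate-only control. Mean ± SD of three experiments in triplicate.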

Each structure is given as a SMILES string. Activity calls are given as the source filed them. The calls are words filed in the database; no cut-off is given here.

Sequence of P2Y purinoceptor 2 (Homo sapiens) (P41231 whole entry): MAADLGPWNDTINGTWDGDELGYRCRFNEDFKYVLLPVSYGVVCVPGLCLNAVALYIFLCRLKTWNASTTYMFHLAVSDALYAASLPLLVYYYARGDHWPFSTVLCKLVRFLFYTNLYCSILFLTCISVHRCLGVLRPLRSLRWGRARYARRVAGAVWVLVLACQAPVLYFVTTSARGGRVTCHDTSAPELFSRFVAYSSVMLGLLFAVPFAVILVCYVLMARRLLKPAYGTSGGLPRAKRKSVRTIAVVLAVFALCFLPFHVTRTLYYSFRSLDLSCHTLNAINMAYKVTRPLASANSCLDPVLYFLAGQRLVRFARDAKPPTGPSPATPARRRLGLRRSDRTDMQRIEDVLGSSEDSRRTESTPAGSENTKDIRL

Take `Nc1ncnc2c1ncn2[C@H]1C[C@H](O)[C@@H](COP(=O)(O)CP(=O)(O)OP(=O)(O)CP(=O)(O)OC[C@H]2O[C@@H](n3cnc4c(N)ncnc43)C[C@@H]2O)O1`: in assay [1], the Activity is 2.3%. Also, the inhibition stood at 10% in assay [2], 95% in assay [3] and 10% in assay [5]. Further, the result in assay [4] was inactive.

Consider `Nc1ncnc2c1ncn2[C@@H]1O[C@H](COP(=O)(O)CP(=O)(O)OP(=O)(O)CP(=O)(O)OC[C@H]2O[C@@H](n3cnc4c(N)ncnc43)[C@H](O)[C@@H]2O)[C@@H](O)[C@H]1O`, for which the Activity in assay [1] came to 13%. In addition, the inhibition in assay [2] worked out at 10%; in assay [3], 95%; in assay [5] it was 10%. Further, the outcome in assay [4] was inactive.

Consider `BP(=O)(OP(=O)(O)CP(=O)(O)OC[C@H]1O[C@@H](n2cnc3c(N)ncnc32)C[C@@H]1O)OP(=O)(O)CP(=O)(O)OC[C@H]1O[C@@H](n2cnc3c(N)ncnc32)C[C@@H]1O`, for which the inhibition in assay [2] is 10%; in assay [3], 95%; in assay [5], 10%. Further, in assay [4], the result was inactive.

For `BP(=O)(OP(=O)(O)CP(=O)(O)OC[C@H]1O[C@@H](n2cnc3c(N)ncnc32)[C@H](O)[C@@H]1O)OP(=O)(O)CP(=O)(O)OC[C@H]1O[C@@H](n2cnc3c(N)ncnc32)[C@H](O)[C@@H]1O`, in assay [1], the Activity turned out to be 7.5%. The inhibition in assay [2] was determined as 10%; in assay [3] it was 95%; in assay [5], 10%. Also, the outcome in assay [4] was inactive.
